According to ChEMBL document CHEMBL1148398, “Design, synthesis, and biological evaluation of thio-containing compounds with serum HDL-cholesterol-elevating properties” (2004):

Columns and labels:
Rattus norvegicus [1] = assay: Effect of compound on lactic dehydrogenase (LDH) levels in 5th group of normal chow-fed male rats after a dose of 20 mg/kg/day; assay type: functional, organism-based
Method in brief: (§1)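 Male Sprague–Dawley CD rats, 60–80 g, on chow with a reverse 12 h light/dark cycle. Given one oral gavage dose daily for 4 days, suspended in 1.3% Tween 80/0.25% CMC. Fasted overnight and sacrificed 24 h after the last dose for blood and liver. Serum liver enzymes read on a clinical analyzer. Six per group, mean ± SEM.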

Rattus norvegicus [2] = assay: Effect of compound on aspartate aminotransferase (AST) levels in 1st group of normal chow-fed male rats after a dose of 1 mg/kg/day; assay type: functional, organism-based
Method in brief: (§2)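 Male Sprague–Dawley CD rats (60–80 g) on standard chow under a reversed 12 h light/dark cycle. Compound was suspended in 1.3% Tween 80/0.25% CMC and given as a single daily oral gavage dose for 4 days. Rats were fasted overnight and killed 24 h after the last dose. Serum ALT, AST, ALKP and LDH were read on a clinical analyzer. Weight gain was start versus end weight. Mean ± SEM, n = 6.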

Rattus norvegicus [3] = assay: Effect of compound on very low-density lipoprotein cholesterol levels in 4th group of normal chow-fed male rats after a dose of 10 mg/kg/day; assay type: functional, organism-based
Method in brief: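 Male Sprague–Dawley CD rats (60–80 g) on Purina 5001 chow with a reverse 12 h light/dark cycle. Dosed once daily by oral gavage for 4 days, suspended in 1.3% Tween 80 / 0.25% CMC. Fasted overnight and bled 24 h after the last dose. Serum TC and glycerol-blanked TG measured enzymatically; VLDL-C by FPLC fractionation with cholesterol assay. n=6, mean ± SEM.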

[4] = Effect on serum lipids in 2nd group of normal chow-fed male rats after a dose of 2 mg/kg/day was evaluated as ratio of total plasma cholesterol levels to high-density lipoprotein cholesterol levels; assay type: functional
Method in brief: (§3)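 Male Sprague–Dawley CD rats, 60–80 g, chow-fed, dosed by oral gavage daily for 4 days in 1.3% Tween 80/0.25% CMC. Fasted overnight, bled 24 h after the last dose. Serum total cholesterol by enzymatic reagent; HDL-C from cholesterol in FPLC fractions; TPC/HDL-C ratio calculated. Six per group, mean ± SEM.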

Cricetinae gen. sp. [5] = assay: Effect of compound on low-density lipoprotein cholesterol levels in 1st group of cholesterol-fed male hamsters at 3 mg/kg/day after 14 days of treatment; conditions: Mesocricetus auratus
Cricetinae gen. sp. [6] = assay: Percent change in low-density lipoprotein cholesterol following oral administration of compound in hypercholesterolemic hamsters at 100 mg/kg/day for 14 days; assay type: functional
Method in brief: (§4)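 Male Syrian Golden hamsters pre-fed chow plus 0.25% cholesterol for 2 weeks and kept on it. Dosed 100 mg/kg/day by oral gavage in 2% Tween 80/saline for 14 days. Serum total cholesterol and glycerol-blanked triglycerides read enzymatically; lipoproteins separated by FPLC with cholesterol measured in each fraction. % change versus vehicle controls; six per group, p < 0.05.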

Cricetinae gen. sp. [7] = assay: Percent change in high-density lipoprotein cholesterol following oral administration of compound in hypercholesterolemic hamsters at 100 mg/kg/day for 14 days; assay type: functional; method in brief: as §4
[8] = Effect on serum lipids in 3rd group of cholesterol-fed male hamsters at 30 mg/kg/day after 14 days of treatment was evaluated as ratio of total cholesterol levels to high-density lipoprotein cholesterol levels; assay type: functional
Method in brief: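 Male Syrian Golden hamsters on chow plus 0.25% cholesterol, 2 weeks before and during dosing. Oral gavage for 14 days in 2% Tween 80/saline. Fasted 4 h before sacrifice. Serum total cholesterol measured enzymatically; HDL-C from cholesterol in FPLC lipoprotein fractions; TC/HDL-C ratio calculated. Six per group, mean ± SEM.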

Rattus norvegicus [9] = assay: Effect of compound on high-density lipoprotein cholesterol levels in 7th group of normal chow-fed male rats after a dose of 100 mg/kg/day; assay type: functional, organism-based
Rattus norvegicus [10] = assay: Effect of compound on lactic dehydrogenase (LDH) levels in 6th group of normal chow-fed male rats after a dose of 50 mg/kg/day; assay type: functional, organism-based; method in brief: as §1
Rattus norvegicus [11] = assay: Effect of compound on serum apolipoprotein A1 concentration in chow-fed male rats at a dose of 10 mg/kg/day; assay type: functional, organism-based
Method in brief: (§5)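 Separate dose-response study in male Sprague–Dawley CD rats, 60–80 g, on chow. Oral gavage once daily for 4 days in 1.3% Tween 80 / 0.25% CMC; fasted overnight, bled 24 h after last dose. Apo-A1 by ELISA with rabbit anti-rat primary, alkaline phosphatase-conjugated anti-rabbit IgG and p-nitrophenyl phosphate substrate. HDL-C by FPLC fractionation. Mean ± SEM, six per group.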

Rattus norvegicus [12] = assay: Effect of compound on alkaline phosphatase (ALKP) levels in 1st group of normal chow-fed male rats after a dose of 1 mg/kg/day; assay type: functional, organism-based; method in brief: as §2
Rattus norvegicus [13] = assay: Effect of compound on liver weight in 4th group of normal chow-fed male rats after a dose of 10 mg/kg/day; assay type: functional; method in brief: as §1
Cricetinae gen. sp. [14] = assay: Effect of compound on lactic dehydrogenase (LDH) levels in 3rd group of cholesterol-fed male hamsters at 30 mg/kg/day after 14 days of treatment; conditions: Mesocricetus auratus
Rattus norvegicus [15] = assay: Percent change in very low-density lipoprotein cholesterol following oral administration of compound in normal chow-fed rats at 100 mg/kg/day for 4 days; assay type: functional
Method in brief: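 Chow-fed male Sprague–Dawley CD rats, 60–80 g, gavaged 100 mg/kg/day for 4 days in 1.3% Tween 80/0.25% CMC. Fasted overnight, bled 24 h after the last dose. Total cholesterol and glycerol-blanked triglycerides read enzymatically; lipoproteins by FPLC with cholesterol per fraction. % change versus control; six per group, p < 0.05.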

Rattus norvegicus [16] = assay: Effect of compound on serum high-density lipoprotein cholesterol concentration in chow-fed male rats at a dose of 5 mg/kg/day; assay type: functional, organism-based; method in brief: as §5
[17] = Effect on serum lipids in 4th group of normal chow-fed male rats after a dose of 10 mg/kg/day was evaluated as ratio of total plasma cholesterol levels to high-density lipoprotein cholesterol levels; assay type: functional; method in brief: as §3
Rattus norvegicus [18] = assay: Effect of compound on alkaline phosphatase (ALKP) levels in 6th group of normal chow-fed male rats after a dose of 50 mg/kg/day; assay type: functional, organism-based; method in brief: as §2
Rattus norvegicus [19] = assay: Effect of compound on low-density lipoprotein cholesterol levels in 4th group of normal chow-fed male rats after a dose of 10 mg/kg/day; assay type: functional, organism-based
Method in brief: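 Male Sprague–Dawley CD rats, 60–80 g, on standard chow with reverse 12 h light/dark cycle. One oral gavage dose daily for 4 days, suspended in 1.3% Tween 80 and 0.25% CMC. Fasted overnight; sacrificed 24 h after the last dose. Serum TC on clinical analyzer, lipoproteins by FPLC with cholesterol per fraction, T4 on analyzer. Mean ± SEM, six rats per group.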

Cricetinae gen. sp. [20] = assay: Effect of compound on triglycerides level in 2nd group of cholesterol-fed male hamsters at 10 mg/kg/day after 14 days of treatment; conditions: Mesocricetus auratus
Mesocricetus auratus = assay: Effect of compound on gain in body weight in 3rd group of cholesterol-fed male hamsters at 30 mg/kg/day after 14 days of treatment

Compound `CCN1CC(=O)N(c2cc(Cl)ccc2C)C1=S` has a Level (Rattus norvegicus [1]) of 1140 U l-1, a Level (Rattus norvegicus [2]) of 216 U l-1 and a Serum level (Rattus norvegicus [3]) of 3.4 mg/dL. For the same compound, the Ratio [4] was 1.37, the Serum level (Cricetinae gen. sp. [5]) was 178 mg/dL and the Change (Cricetinae gen. sp. [6]) was -30.1%. For the same compound, the Change (Cricetinae gen. sp. [7]) was 43%, the Ratio [8] was 2.39 and the Serum level (Rattus norvegicus [9]) was 76 mg/dL. It also gave a Level (Rattus norvegicus [10]) of 815 U l-1, a Serum level (Rattus norvegicus [11]) of 79.2 mg/dL and a Level (Rattus norvegicus [12]) of 312 U l-1. It also gave a Liver weight (Rattus norvegicus [13]) of 8.3 g, a Level (Cricetinae gen. sp. [14]) of 823 U l-1 and a Change (Rattus norvegicus [15]) of -17.2%. For the same compound, the Serum level (Rattus norvegicus [16]) was 52.4 mg/dL, the Ratio [17] was 1.39 and the Level (Rattus norvegicus [18]) was 330 U l-1. It also gave a Serum level (Rattus norvegicus [19]) of 8.1 mg/dL, a Serum level (Cricetinae gen. sp. [20]) of 455 mg/dL and a Body weight (Mesocricetus auratus) of 8.2 g.
